From PubChem
This excerpt belongs to a sample that is enriched for hits.
CHOP inh – blocks CHOP induction under ER stress. AID 2732. inhibition, % at 10 µM. 220,000 compounds, 3.8% hits. CHO-K1 CHOP-promoter luciferase, tunicamycin-induced, 15-18 h;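 active = compounds that reduced the stress-induced luciferase reporter signal by more than about 70% of percent inhibition, limit read from the data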
UPR CHOP act – activators of apoptotic arm of unfolded protein response (CHOP); activation, % at 10 µM; 330,000 compounds, 0.34% hits; CHO-CHOP luciferase reporter, UPR activation, luminescence; percent of tunicamycin response over DMSO baseline;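 active = at 10 µM dose, activation of 40% or more, normalized to positive control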
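Assay system: CHO cells with stable CHOP pathway luciferase reporter; Buffer or medium: F12 plus 10% serum; Times: 16-18 h cell attachment, then 6 h compound exposure, 37 °C; Signal: luciferase luminescence; Read-out basis: percent activation relative to tunicamycin control; Control set: tunicamycin high control, DMSO low control.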
Bfl-1 A1 inh – inhibitors of the anti-apoptotic protein A1, read as caspase activation. MEF A1-2A-BIM cells, Caspase-Glo 3/7 luminescence, 3 h; percent of clofoctol response, vehicle zero. caspase activation, % (test concentration not listed). 330,000 compounds, 0.066% hits;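 active = over half of replicate activation scores above 10%, or exactly half above 10 with the replicate mean above 10; inconclusive = replicate mean below 10 yet half the replicates above 10; inactive = over half of replicates below 10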
UPR XBP1 act – activators of adaptive arm of unfolded protein response (XBP1). CHO-XBP1 luciferase reporter, IRE1-XBP1 UPR activation, luminescence; percent of tunicamycin response, DMSO as zero. activation, % at 20 µM. 330,000 compounds, 0.33% hits. AID 463104;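 active = versus positive control, 20 µM dose yields 30% or more activation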
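Material: CHO-XBP1 cells stably carrying IRE1-XBP1-driven luciferase reporter / Amount: 1000 cells per well / Compound: 20 µM, 1% DMSO / Times: 6 h treatment, 37 °C / Detection: luciferase luminescence / Measure: % activation of reporter signal versus tunicamycin and DMSO controls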
XBP1 UPR conf – confirmation of adaptive unfolded protein response (XBP1) activators | shares compounds with UPR XBP1 act | CHO-XBP1 IRE1-XBP1 luciferase reporter, luminescence | 1,000 compounds, 63% hits | activation, % at 20 µM;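 active = reporter signal at least 30% of the positive control's activation in two or more of four replicate wells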
Of the large screens only hits and unclear results are named; the others gave an inactive call (follow-up assays come after a bar, where shown); ! = not confirmed by another sample.

COc1ccccc1-c1nnc(NC(=O)c2ccc(S(=O)(=O)N(C)CC3CCCO3)cc2)o1 (configuration not stated)	none (no result: CHOP inh)
COc1ccc(-c2coc3cc4oc(=O)cc(-c5ccccc5)c4cc23)cc1F	UPR XBP1 act 41.1 | XBP1 UPR conf 125.0
c1ccc(CNc2nc(NCc3ccccc3)c3ccccc3n2)cc1	UPR XBP1 act 58.8 | XBP1 UPR conf inactive
COc1cc(/C=N/NC(=O)NC23CC4CC(CC(C4)C2)C3)ccc1O	UPR XBP1 act 44 (no result: CHOP inh) | XBP1 UPR conf inactive
O=C(Nc1ccc(Oc2ccc(NC(=O)Nc3ccccc3Cl)cc2)cc1)Nc1ccccc1Cl	CHOP inh 94, UPR XBP1 act 44 | XBP1 UPR conf 54
Cc1ccc(C(C[N+](=O)[O-])c2c(-c3ccccc3O)[nH][nH]c2=O)cc1 (configuration not stated)	UPR XBP1 act 30.5 | XBP1 UPR conf inactive
COc1ccc(OCC(=O)Sc2ccc(C)cc2)cc1	CHOP inh 83, UPR XBP1 act 35 | XBP1 UPR conf inactive
O=C(C1CCC(=O)N1Cc1cccnc1)N1CCN(c2ccc(F)cc2)CC1 (configuration not stated)	none
CC1CCC(C(C)C)C(OC(=O)Cn2c(-c3ccc(Br)cc3)[n+](C)c3ccccc32)C1 (configuration not stated)	CHOP inh 90!, UPR XBP1 act 109 | XBP1 UPR conf 108
COC(=O)c1cc(CNC(=O)c2sccc2-c2ccccc2)ccc1OC	none (no result: CHOP inh)
CCN1C(=O)/C(=C2/Sc3ccc(OC)cc3N2C)SC1=Nc1cccc(O)c1	UPR XBP1 act 69.6 | XBP1 UPR conf inactive
Cc1ccc(Nc2nc(NCCO)c3ccccc3n2)cc1C	UPR XBP1 act 39.0 (no result: CHOP inh) | XBP1 UPR conf 39.1
COc1ccc(S(=O)(=O)N2CCC(N3CCCCC3)CC2)cc1	none
CCOc1ccc(NS(=O)(=O)c2ccc(OC)c(NC(=O)c3ccc4c(c3)OCCO4)c2)cc1	none
COC(=O)c1sc(-c2ccccc2)cc1NC(=O)c1ccc(F)cc1	UPR XBP1 act 61 | XBP1 UPR conf inactive
CCOC(=O)c1c(C)[nH]c(C(=O)COc2ccc3ccc(=O)oc3c2)c1C	UPR XBP1 act 41 (no result: CHOP inh) | XBP1 UPR conf inactive
Cc1cc2nc(CCN3CCOCC3)n(S(=O)(=O)c3ccc(C(C)(C)C)cc3)c2cc1C	UPR XBP1 act 32 | XBP1 UPR conf inactive
COc1ccc(-c2c(-c3cc(OC)cc(OC)c3)n(C)c3ccc(-c4cnc(N)nc4)cc23)cc1	UPR XBP1 act 189 (no result: CHOP inh) | XBP1 UPR conf 132
Cc1ccc(CNC(=O)C2CCC(=O)N2C2CCCCC2)cc1 (configuration not stated)	none
CCOC(=O)c1cc(-c2ccccc2)sc1NC(=O)c1ccc(OC)cc1	UPR XBP1 act 151 | XBP1 UPR conf 118
Cc1ccc(OCc2nnc(SCC(=O)Nc3nccs3)n2-c2ccccc2)cc1C	CHOP inh 75.2, UPR XBP1 act 35.4 | XBP1 UPR conf inactive
Cc1ccc2cc(CNC(C)(C)C)c(=O)[nH]c2c1	none
Cc1nc(NC(=O)CSc2ccc(-c3nc4ccccc4[nH]3)cn2)sc1C	UPR XBP1 act 54 | XBP1 UPR conf 85
c1ccc(-c2sc3ccccc3c2-c2ccc(OCCN3CCCCC3)cc2)cc1	Bfl-1 A1 inh inconclusive (no result: CHOP inh)
Cc1cccc2c1Sc1ccc(Cl)cc1CC2N1CCNCC1 (configuration not stated)	UPR XBP1 act 31 (no result: CHOP inh) | XBP1 UPR conf 37
Cc1nc2sc(C(=O)Nc3ccccc3)c(N)c2c(C)c1[N+](=O)[O-]	UPR XBP1 act 91 | XBP1 UPR conf inactive
CCOc1ccc(C(=O)Nc2cc(C)c3c(=O)oc4ccccc4c3n2)cc1	UPR XBP1 act 51.8 | XBP1 UPR conf inactive
COc1ccccc1/C=C1\S/C(=N/NC(=O)c2cccc(Br)c2)NC1=O	none
CCCNC(=O)c1c(N)n(-c2ccc3c(c2)OCO3)c2nc3ccccc3nc12	CHOP inh 80.3, UPR XBP1 act 43.8 | XBP1 UPR conf 29.2
COCCc1nc2ccc(C(=O)N3CCCC(CCCO)C3)cc2o1 (configuration not stated)	none (no result: CHOP inh)
Cc1cccc(C)c1Oc1nc(-c2ccccc2)ncc1S(=O)(=O)c1ccccc1	none
COC(=O)c1ccc(Cl)c(NC(=O)CSc2nnc(-c3ccncc3)o2)c1	none (no result: CHOP inh)
CCC(C(=O)Nc1ccc(C(=O)O)cc1NC(=O)C(CC)c1ccccc1)c1ccccc1 (configuration not stated)	none (no result: CHOP inh)
N#Cc1ccccc1/C=N/Nc1nc(-c2ccccc2)c2cc(Cl)ccc2n1	CHOP inh 89, UPR XBP1 act 62 | XBP1 UPR conf 102
Cc1cc(C2(c3ccc(O)c(C)c3)OC(=O)c3ccccc32)ccc1O	none
O=c1[nH]c(SCc2ccccc2)nc2c1sc1ccccc12	none
CCCC[C@@H](CNC)NC[C@H](NCCCCC1CCCCC1)C(C)C	none (no result: CHOP inh)
Cc1ccc(S(=O)(=O)CCC(=O)OCC(=O)NCc2ccc(Cl)cc2)cc1	none
CC(C)(C)Cc1cc(N)on1	none
COCCNC(C(=O)Nc1ccc([N+](=O)[O-])cc1Br)c1ccccc1 (configuration not stated)	none
CN(C)CCOc1ccc(-c2c(-c3ccccc3)sc3ccccc23)cc1	UPR XBP1 act 60 (no result: CHOP inh) | XBP1 UPR conf 55
COc1ccc(-n2nnnc2SCC(=O)N2C(C)CCCC2C)c(OC)c1 (configuration not stated)	none
CCc1cccc2c(C(=S)N3CCCC3)c[nH]c12	none
CCC(C)[C@H](N)c1nnc(SCC(=O)c2ccc(Cl)cc2)o1 (some centres not stated)	none
COc1ccc(NC(=O)CSc2nc3n[nH]c(C)c3c(=N)n2-c2ccc(Cl)c(C)c2)cc1OC	UPR XBP1 act 34.4 (no result: CHOP inh) | XBP1 UPR conf inactive
O=C1NC(c2ccccc2)(C(F)(F)F)SC2=NCCCN12 (configuration not stated)	none
Cc1cc(SCC(=O)c2ccccc2)nc(C)n1	none
CC(C)N(C(=O)[C@H]1C[C@H](CC(=O)NCC23CC4CC(CC(C4)C2)C3)C(=O)N2CCc3c([nH]c4ccc(Cl)cc34)[C@]12C)C(C)C	UPR XBP1 act 39 (no result: CHOP inh, Bfl-1 A1 inh) | XBP1 UPR conf 50
N#C/C(=C\c1ccc(N2CCCC2)c([N+](=O)[O-])c1)c1nc2ccccc2[nH]1	UPR XBP1 act 111.3 | XBP1 UPR conf 70.9
Oc1ccc(C[C@H]2CNC(=S)N2CCc2cc(C(F)(F)F)cc(C(F)(F)F)c2)cc1	none
COC(=O)c1ccc(/C=C/C(=O)c2ccc(OC)c(OC)c2)cc1	none
N/C(Cc1ccc(Cl)cc1)=N\OC(=O)Cc1ccc([N+](=O)[O-])cc1	none
COC(=O)c1sccc1NC(=O)C1CC(C)=C(C)CC1C(=O)O (configuration not stated)	none
CC(C)N=C(NS(=O)(=O)c1ccccc1)C(Cl)(Cl)Cl	UPR XBP1 act 45.4 | XBP1 UPR conf 75.3
CCOc1ccccc1CNC(=O)C1CCN(c2nnc(C)c3c(C)n(-c4ccc(C)cc4)nc23)CC1	UPR XBP1 act 64 (no result: CHOP inh) | XBP1 UPR conf 85
